# Active and inactive are the calls of the source. The rule behind the calls is not given here.
# Assays:
# HEK293T [1] = assay: Induction of STING H232 mutant (unknown origin) expressed in HEK293T cells assessed as increase in luciferase coupled ISG54-ISRE activity incubated for 18 hrs luciferase reporter gene assay; format: cell-based; details: Homo sapiens, filed as activator
# HEK293T [2] = assay: Induction of STING Q mutant (unknown origin) expressed in HEK293T cells assessed as increase in luciferase coupled ISG54-ISRE activity incubated for 18 hrs luciferase reporter gene assay; format: cell-based; details: Homo sapiens, filed as activator
# [3] = target: T1, Stimulator of interferon genes protein (Mus musculus) (UniProt Q3TBT3); assay: Activation of mouse STING
# T1 sequence (whole entry): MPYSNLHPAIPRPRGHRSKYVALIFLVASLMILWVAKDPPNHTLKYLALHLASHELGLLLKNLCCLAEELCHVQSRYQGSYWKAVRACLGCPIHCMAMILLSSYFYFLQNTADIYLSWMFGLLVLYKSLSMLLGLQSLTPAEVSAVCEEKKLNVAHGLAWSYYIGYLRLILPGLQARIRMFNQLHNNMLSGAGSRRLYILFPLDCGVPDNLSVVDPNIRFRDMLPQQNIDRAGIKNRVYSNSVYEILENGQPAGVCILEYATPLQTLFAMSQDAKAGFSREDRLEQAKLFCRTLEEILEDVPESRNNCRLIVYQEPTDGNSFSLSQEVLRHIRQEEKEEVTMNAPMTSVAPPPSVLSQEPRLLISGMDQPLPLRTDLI
# [4] = target: Stimulator of interferon genes protein (Macaca fascicularis) (UniProt A0A2K5TV20); assay: Activation of cynomolgus monkey STING; details: filed as activator
# HEK293T [5] = assay: Activation of human STING R232H mutant expressed in HEK293T cells assessed as phosphorylation at (Ser366) upto 10 uM incubated for 2 hrs and measured by Western blot analysis; format: cell-based; details: filed as activator, dose microM <=10, time 2.0 hrs
# In short: (§1)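 HEK293T clones stably carrying each human STING variant, picked by blasticidin selection and limiting dilution. 5 x 10^5 cells were exposed to compound at 10μM for 2 h, lysed in RIPA with phosphatase and protease inhibitors, and 10 μg protein run on 10% SDS-PAGE. Immunoblots probed for pSTING (Ser366), pIRF3 (Ser396), total STING, IRF3 and actin, detected by ECL.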
# HEK293T [6] = assay: Activation of human STING H232 mutant expressed in HEK293T cells assessed as phosphorylation of IRF-3 at (Ser396) at 10 uM incubated for 2 hrs and measured by Western blot analysis; format: cell-based; details: filed as activator; in short: as §1
# [7] = test system: Stimulator of interferon genes protein (Homo sapiens), Q86WV6 [R71H,G230A,R293Q]; assay: Activation of human STING HAQ mutant expressed in HEK293T cells assessed as phosphorylation at (Ser366) at 10 uM incubated for 2 hrs and measured by Western blot analysis; format: cell-based; details: filed as activator; in short: as §1
# [8] = test system: Stimulator of interferon genes protein (Homo sapiens), Q86WV6 [R71H,G230A,R293Q]; assay: Activation of human STING HAQ mutant expressed in HEK293T cells assessed as phosphorylation of IRF-3 at (Ser396) at 10 uM incubated for 2 hrs and measured by Western blot analysis; format: cell-based; details: filed as activator; in short: as §1
# [9] = test system: Stimulator of interferon genes protein (Homo sapiens), Q86WV6 [G230A,R293Q]; assay: Activation of human STING AQ mutant expressed in HEK293T cells assessed as phosphorylation at (Ser366) at 10 uM incubated for 2 hrs and measured by Western blot analysis; format: cell-based; details: filed as activator; in short: as §1
# [10] = test system: Stimulator of interferon genes protein (Homo sapiens), Q86WV6 [G230A,R293Q]; assay: Activation of human STING AQ mutant expressed in HEK293T cells assessed as phosphorylation of IRF-3 at (Ser396) at 10 uM incubated for 2 hrs and measured by Western blot analysis; format: cell-based; details: filed as activator; in short: as §1
# [11] = test system: Stimulator of interferon genes protein (Homo sapiens), Q86WV6 [UNDEFINED MUTATION]; assay: Activation of human STING R232 in A 172 cells assessed as phosphorylation at (Ser366) at 10 uM incubated for 2 hrs and measured by Western blot analysis; format: cell-based; details: filed as activator
# In short: (§2)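 Tumor cell lines or human primary cells carrying endogenous STING variants; STING KO cells as control. 10µM for 2 h, then lysed in RIPA with phosphatase and protease inhibitors. 10 μg protein on 10% SDS-PAGE, blotted for pSTING (Ser366), pIRF3 (Ser396), STING, IRF3 and actin, ECL detection.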
# [12] = test system: Stimulator of interferon genes protein (Homo sapiens), Q86WV6 [UNDEFINED MUTATION]; assay: Activation of human STING R232 in A 172 cells assessed as phosphorylation of IRF-3 at (Ser396) at 10 uM incubated for 2 hrs and measured by Western blot analysis; format: cell-based; details: filed as activator; in short: as §2
# [13] = target: T2, Stimulator of interferon genes protein (Homo sapiens, UniProt Q86WV6); assay: Activation of human STING expressed in human PBMC cells assessed as phosphorylation at (ser366) at 10 uM incubated for 2 hrs and measured by Western blot analysis; format: cell-based; details: filed as activator; in short: as §2
# [14] = target: T2, Stimulator of interferon genes protein; assay: Activation of human STING in human PBMC cells assessed as induction of CXCL10 expression at 10 uM incubated upto 24 hrs and measured by qt-PCR analysis; format: cell-based; details: filed as activator, time hrs <=24
# In short: (§3)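 2 x 10^5 freshly isolated human PBMC from healthy donors, separated on Histopaque, given a single compound concentration. Harvested early (6 hr) or late (20h). Cytokine mRNA read by qRT-PCR as relative normalized expression (fold) against vehicle-treated cells.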
# [15] = target: T2, Stimulator of interferon genes protein; assay: Activation of human STING in human PBMC cells assessed as induction of IL6 expression at 10 uM measured by qt-PCR analysis; format: cell-based; details: filed as activator; in short: as §3
# [16] = Stability in human plasma at 37 degC by LC-MS/MS analysis; format: ADME, cell-free
# In short: (§4)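 Compound at 10 μM was incubated in mouse or human plasma at 37°C and its stability assessed.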
# [17] = Stability in mouse plasma at 37 degC by LC-MS/MS analysis; format: ADME, cell-free; in short: as §4
# Cytochrome P450 3A4 = Cytochrome P450 3A4 (Homo sapiens, UniProt P08684); assay: Inhibition of CYP3A4 (unknown origin); format: ADME
# B16-F10 = assay: Cytotoxicity against mouse B16 F10 cells at 5 to 10 uM; format: cell-based; details: b16-f10, 10 µM, dose 5-10 µM
# hERG (KCNH2) = hERG (KCNH2) (Homo sapiens, UniProt Q12809); assay: Inhibition of human ERG at 10 uM
# [18] = AUC in BALB/c mouse at 10 mg/kg, po measured up to 24 hrs by LC-MS/MS analysis; format: ADME, organism-based; design: route oral, dose 10 mg/kg, time <=24; details: in vivo
# In short: (§5)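 Overnight-fasted mice, n=3 per group, single dose by lateral tail vein (iv) or oral gavage (po). Retro-orbital blood under isoflurane at 2 min–24 h (iv) or 5 min–24 h (po). Plasma spun at 1500 x g, 15 min, 4 °C, stored -80 °C, then analysed by LCMS.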
# [19] = Half life in BALB/c mouse at 5 mg/kg, iv measured up to 24 hrs by LC-MS/MS analysis; format: ADME, organism-based; details: in vivo; in short: as §5
# Cytochrome P450 2D6 = Cytochrome P450 2D6 (Homo sapiens, UniProt P10635); assay: Inhibition of CYP2D6 (unknown origin); format: ADME
# Cytochrome P450 2C9 = Cytochrome P450 2C9 (Homo sapiens, UniProt P11712); assay: Inhibition of CYP2C9 (unknown origin); format: ADME
# [20] = Chemical stability of compound in buffer at pH 3 to 8
# T2 sequence (Q86WV6 whole entry): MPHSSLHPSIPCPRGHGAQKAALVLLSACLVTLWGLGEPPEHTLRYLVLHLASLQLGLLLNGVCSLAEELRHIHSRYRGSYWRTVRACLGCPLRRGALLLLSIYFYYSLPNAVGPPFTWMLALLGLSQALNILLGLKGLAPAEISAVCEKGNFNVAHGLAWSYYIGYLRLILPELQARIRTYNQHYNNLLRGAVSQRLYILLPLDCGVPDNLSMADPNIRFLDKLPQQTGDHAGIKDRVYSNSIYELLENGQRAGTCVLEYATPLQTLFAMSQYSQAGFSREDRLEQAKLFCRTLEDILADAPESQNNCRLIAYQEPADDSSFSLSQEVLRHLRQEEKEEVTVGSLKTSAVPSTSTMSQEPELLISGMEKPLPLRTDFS
# Stimulator of interferon genes protein (Homo sapiens), Q86WV6 [R71H,G230A,R293Q], sequence (Q86WV6 whole entry R71H/G230A/R293Q): as the sequence (Q86WV6 whole entry) above, with R71H, G230A, R293Q counted along it
# Stimulator of interferon genes protein (Homo sapiens), Q86WV6 [G230A,R293Q], sequence (Q86WV6 whole entry G230A/R293Q): as the sequence (Q86WV6 whole entry) above, with G230A, R293Q counted along it
# Stimulator of interferon genes protein (Homo sapiens), Q86WV6 [UNDEFINED MUTATION], sequence (Q86WV6 whole entry, looked up, change not shown): as the sequence (Q86WV6 whole entry) above
# Cytochrome P450 2C9, sequence (P11712 whole entry): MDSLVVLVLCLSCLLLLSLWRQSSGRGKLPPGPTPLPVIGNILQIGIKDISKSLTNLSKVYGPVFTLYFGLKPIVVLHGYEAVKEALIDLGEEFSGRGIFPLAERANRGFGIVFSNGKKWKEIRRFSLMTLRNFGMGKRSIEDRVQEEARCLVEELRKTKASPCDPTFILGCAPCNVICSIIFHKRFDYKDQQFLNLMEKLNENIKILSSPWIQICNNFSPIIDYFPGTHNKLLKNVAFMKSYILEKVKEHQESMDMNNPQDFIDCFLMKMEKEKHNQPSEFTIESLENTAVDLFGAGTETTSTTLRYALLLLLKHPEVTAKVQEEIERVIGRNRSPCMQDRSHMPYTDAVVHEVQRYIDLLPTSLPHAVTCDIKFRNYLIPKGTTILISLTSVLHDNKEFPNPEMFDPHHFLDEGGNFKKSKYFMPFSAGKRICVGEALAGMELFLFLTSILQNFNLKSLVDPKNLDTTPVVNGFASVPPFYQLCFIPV
# Cytochrome P450 3A4, sequence (P08684 whole entry): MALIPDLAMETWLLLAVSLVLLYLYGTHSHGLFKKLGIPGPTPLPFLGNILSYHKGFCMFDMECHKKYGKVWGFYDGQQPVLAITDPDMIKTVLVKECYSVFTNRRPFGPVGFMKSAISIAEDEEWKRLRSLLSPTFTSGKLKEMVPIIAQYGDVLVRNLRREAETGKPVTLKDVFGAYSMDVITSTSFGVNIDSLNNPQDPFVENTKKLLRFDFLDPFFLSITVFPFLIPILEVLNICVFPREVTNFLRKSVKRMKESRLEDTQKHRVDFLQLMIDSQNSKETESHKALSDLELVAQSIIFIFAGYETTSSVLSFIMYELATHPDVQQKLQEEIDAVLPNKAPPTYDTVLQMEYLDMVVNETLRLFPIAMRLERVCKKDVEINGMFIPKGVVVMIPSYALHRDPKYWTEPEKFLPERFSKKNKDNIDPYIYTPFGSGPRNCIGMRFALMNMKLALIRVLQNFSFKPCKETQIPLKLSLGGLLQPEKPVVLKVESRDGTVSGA
# Stimulator of interferon genes protein (Macaca fascicularis), sequence (A0A2K5TV20 as listed by the source): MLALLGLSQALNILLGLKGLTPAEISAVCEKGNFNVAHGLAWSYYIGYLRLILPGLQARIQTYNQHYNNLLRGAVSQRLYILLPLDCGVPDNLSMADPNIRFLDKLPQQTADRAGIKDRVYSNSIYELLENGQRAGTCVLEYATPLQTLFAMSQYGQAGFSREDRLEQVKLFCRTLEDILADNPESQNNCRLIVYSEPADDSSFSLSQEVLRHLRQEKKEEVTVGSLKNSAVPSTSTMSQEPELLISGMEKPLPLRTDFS
# Cytochrome P450 2D6, sequence (P10635 whole entry): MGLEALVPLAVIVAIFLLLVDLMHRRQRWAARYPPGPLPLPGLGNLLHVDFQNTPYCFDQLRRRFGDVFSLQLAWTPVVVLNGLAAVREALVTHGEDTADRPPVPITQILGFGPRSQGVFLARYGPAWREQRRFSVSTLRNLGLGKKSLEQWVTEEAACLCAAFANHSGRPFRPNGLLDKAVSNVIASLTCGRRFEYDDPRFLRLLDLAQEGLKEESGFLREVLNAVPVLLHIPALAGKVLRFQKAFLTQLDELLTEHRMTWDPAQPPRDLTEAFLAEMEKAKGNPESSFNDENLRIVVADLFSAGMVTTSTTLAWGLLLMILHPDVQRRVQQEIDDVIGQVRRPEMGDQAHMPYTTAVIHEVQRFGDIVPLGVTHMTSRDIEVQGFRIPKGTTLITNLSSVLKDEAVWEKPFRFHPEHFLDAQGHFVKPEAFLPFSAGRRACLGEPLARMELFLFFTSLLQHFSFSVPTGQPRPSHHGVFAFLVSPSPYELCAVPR
# hERG (KCNH2), sequence (Q12809 whole entry): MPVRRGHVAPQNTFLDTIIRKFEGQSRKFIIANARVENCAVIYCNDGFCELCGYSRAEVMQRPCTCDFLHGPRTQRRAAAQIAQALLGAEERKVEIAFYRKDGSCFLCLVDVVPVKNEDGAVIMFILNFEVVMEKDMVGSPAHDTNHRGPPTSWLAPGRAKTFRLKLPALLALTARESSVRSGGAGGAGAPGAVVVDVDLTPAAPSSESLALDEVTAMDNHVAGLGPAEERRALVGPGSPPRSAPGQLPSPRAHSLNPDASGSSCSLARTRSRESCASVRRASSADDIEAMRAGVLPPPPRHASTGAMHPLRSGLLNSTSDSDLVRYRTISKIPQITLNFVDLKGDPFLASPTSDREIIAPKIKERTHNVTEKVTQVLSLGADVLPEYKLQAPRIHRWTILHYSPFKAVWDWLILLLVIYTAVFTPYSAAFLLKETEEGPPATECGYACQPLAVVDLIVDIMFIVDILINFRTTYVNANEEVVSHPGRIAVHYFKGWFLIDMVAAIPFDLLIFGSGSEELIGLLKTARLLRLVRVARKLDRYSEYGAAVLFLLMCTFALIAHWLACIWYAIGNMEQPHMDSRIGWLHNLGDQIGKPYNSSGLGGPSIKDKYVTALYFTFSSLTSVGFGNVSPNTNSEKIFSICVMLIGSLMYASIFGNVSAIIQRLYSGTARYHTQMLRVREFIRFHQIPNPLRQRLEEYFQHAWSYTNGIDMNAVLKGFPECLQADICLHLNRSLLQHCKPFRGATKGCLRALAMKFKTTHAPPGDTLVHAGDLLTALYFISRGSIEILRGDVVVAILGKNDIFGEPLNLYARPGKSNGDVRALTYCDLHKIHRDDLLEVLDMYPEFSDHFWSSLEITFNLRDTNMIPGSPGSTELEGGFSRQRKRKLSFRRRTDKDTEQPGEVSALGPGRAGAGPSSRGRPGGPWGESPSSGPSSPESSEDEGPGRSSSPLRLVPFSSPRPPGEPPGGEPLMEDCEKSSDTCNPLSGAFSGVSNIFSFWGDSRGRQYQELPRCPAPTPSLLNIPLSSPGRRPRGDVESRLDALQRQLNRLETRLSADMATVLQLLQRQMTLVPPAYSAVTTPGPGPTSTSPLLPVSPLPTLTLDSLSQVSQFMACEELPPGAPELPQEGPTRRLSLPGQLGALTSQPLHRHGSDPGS
smiles,measurement,setting,value
CC1(C)C(=O)N(Cc2c(F)cccc2Cl)c2cc(C(=O)NCc3c(F)cc(F)cc3F)ccc21,Activity,HEK293T [1],Active
same,Activity,HEK293T [2],Active
same,Activity,[3],inactive
same,Activity,[4],Active
same,Activity,HEK293T [5],Dose-dependent effect
same,Activity,HEK293T [6],Active
same,Activity,[7],Active
same,Activity,[8],Active
same,Activity,[9],Active
same,Activity,[10],Active
same,Activity,[11],Active
same,Activity,[12],Active
same,Activity,[13],Active
same,Activity,[14],Active
same,Activity,[15],Active
same,Stabilty,[16],Stable
same,Stabilty,[17],Stable
same,inhibition (INH),Cytochrome P450 3A4,Not Active
same,Activity,B16-F10,Non-Toxic
same,inhibition at 10 µM,hERG (KCNH2),20%
same,AUC at 24 h,[18],2090 ng·h/mL
same,half-life,[19],1.41 h
same,inhibition (INH),Cytochrome P450 2D6,Not Active
same,inhibition (INH),Cytochrome P450 2C9,Not Active
same,Stabilty,[20],Stable

# Reference: ChEMBL document CHEMBL4732051, “The discovery of potent small molecule activators of human STING” (Eur J Med Chem, 2021)
